In ChEMBL document CHEMBL5154715, “Phenolic Lipids Derived from Cashew Nut Shell Liquid to Treat Metabolic Diseases” (J Med Chem, 2022):
Activity calls are given as the source filed them. No cut-off for these calls is given here.

Assays:
Danio rerio [1] = test: In vivo agonist activity at human GFP-tagged PPARalpha in transgenic zebrafish assessed as increase in GFP expression in brain at 0.7 uM measured after 14 hrs by microscopy
[2] = AUC (0 to infinity) in C57BL/6 mouse at 40 mg/kg, ip measured upto 24 hrs by LC-MS/MS analysis; format: ADME, organism-based; set-up: time < 24 hrs, dose 40 mg/kg, route ip; conditions: in vivo
Method in brief: (§1)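 Single IP dose in 5% DMSO/5% Tween-80/90% saline to WT male C57Bl/6 mice, 7–10 months old; n = 4 per time point. Saphenous sampling at 0.08–0.5 h, then terminal trunk blood at 1–6 h. Plasma extracted with methanol plus internal standard and analyzed by LC-MS/MS; mean ± SEM.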

[3] = Terminal half life in C57BL/6 mouse at 100 mg/kg, po measured upto 24 hrs by LC-MS/MS analysis; format: ADME, organism-based; conditions: in vivo, read-out: beta t1/2 (converted)
Method in brief: (§2)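 Single oral dose given in peanut butter pellets to WT male C57Bl/6 mice acclimated 7 days to drug-free pellets; n = 4 per time point. Saphenous blood at 0.25–2 h, terminal collection at 4–38 h. Plasma extracted with methanol containing internal standard, LC-MS/MS with negative-ion ESI MRM. Parameters reported as mean ± SEM; Frel is oral vs IP.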

[4] = Apparent oral clearance in C57BL/6 mouse at 100 mg/kg, po measured upto 24 hrs by LC-MS/MS analysis; format: ADME, organism-based; conditions: in vivo
Method in brief: as §2

[5] = Terminal half life in C57BL/6 mouse at 40 mg/kg, ip […] by LC-MS/MS analysis; format: ADME, organism-based; conditions: in vivo, read-out: beta t1/2 (converted)
[6] = biological target: T1, Peroxisome proliferator-activated receptor gamma (Mus musculus) (UniProt P37238); test: Agonist activity at human PPARgamma in mouse 3T3-L1 cells assessed as induction of Glut4 mRNA expression at 25 uM incubated for 11 days by quantitative real-time PCR analysis; conditions: filed as agonist, time 11.0 day
T1 sequence (whole entry): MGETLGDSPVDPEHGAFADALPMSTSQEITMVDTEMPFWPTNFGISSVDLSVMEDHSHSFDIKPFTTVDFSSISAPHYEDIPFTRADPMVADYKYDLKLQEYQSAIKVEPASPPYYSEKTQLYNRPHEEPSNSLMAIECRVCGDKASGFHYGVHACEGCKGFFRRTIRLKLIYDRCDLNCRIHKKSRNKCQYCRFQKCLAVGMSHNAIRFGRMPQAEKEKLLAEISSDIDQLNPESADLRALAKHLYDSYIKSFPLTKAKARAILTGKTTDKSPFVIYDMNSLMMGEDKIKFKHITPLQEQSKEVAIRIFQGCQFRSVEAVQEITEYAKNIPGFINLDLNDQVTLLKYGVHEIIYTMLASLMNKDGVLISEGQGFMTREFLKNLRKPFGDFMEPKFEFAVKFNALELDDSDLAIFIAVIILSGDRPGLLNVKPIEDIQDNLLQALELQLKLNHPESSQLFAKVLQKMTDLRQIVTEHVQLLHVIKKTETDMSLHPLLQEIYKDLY

[7] = AUC (0 to infinity) in C57BL/6 mouse at 100 mg/kg, po […] by LC-MS/MS analysis; format: ADME, organism-based; set-up: dose 100 mg/kg, route po; conditions: in vivo
Danio rerio [8] = test: In vivo agonist activity at human GFP-tagged PPARalpha in transgenic zebrafish assessed as increase in GFP expression in muscle at 0.5 uM measured after 14 hrs by microscopy
Danio rerio [9] = test: In vivo agonist activity at human GFP-tagged PPARalpha in transgenic zebrafish assessed as increase in GFP expression in brain at 0.5 uM measured after 14 hrs by microscopy
[10] = biological target: T1, Peroxisome proliferator-activated receptor gamma (Mus musculus); test: Agonist activity at human PPARgamma in mouse 3T3-L1 cells assessed as induction of Adipoq-mRNA expression at 25 uM incubated for 11 days by quantitative real-time PCR analysis; conditions: filed as agonist, time 11.0 day
[11] = Cmax in C57BL/6 mouse at 40 mg/kg, ip measured upto 24 hrs by LC-MS/MS analysis; format: ADME, organism-based; set-up: dose 40 mg/kg, time < 24 hrs, route ip; conditions: in vivo
Method in brief: as §1

[12] = Elimination rate constant in C57BL/6 mouse at 40 mg/kg, ip measured upto 24 hrs by LC-MS/MS analysis; format: ADME, organism-based; conditions: in vivo
Method in brief: as §1

[13] = Relative bioavailability in C57BL/6 mouse at 100 mg/kg […] by LC-MS/MS analysis; format: ADME, organism-based; conditions: in vivo
[14] = Cmax in C57BL/6 mouse at 100 mg/kg, po measured upto 24 hrs by LC-MS/MS analysis; format: ADME, organism-based; set-up: time < 24 hrs, dose 100 mg/kg, route po; conditions: in vivo
Method in brief: as §2

[15] = Elimination rate constant in C57BL/6 mouse at 100 mg/kg, po […] by LC-MS/MS analysis; format: ADME, organism-based; conditions: in vivo
[16] = Tmax in C57BL/6 mouse at 100 mg/kg, po measured upto 24 hrs by LC-MS/MS analysis; conditions: in vivo
Danio rerio [17] = test: In vivo agonist activity at human GFP-tagged PPARalpha in transgenic zebrafish assessed as increase in GFP expression in heart at 1.5 uM measured after 14 hrs by microscopy
Danio rerio [18] = test: In vivo agonist activity at human GFP-tagged PPARalpha in transgenic zebrafish assessed as increase in GFP expression in yolk sac at 1.5 uM measured after 14 hrs by microscopy
Danio rerio [19] = test: In vivo agonist activity at human GFP-tagged PPARalpha in transgenic zebrafish assessed as increase in GFP expression in muscle at 1.5 uM measured after 14 hrs by microscopy

## CCCCCC/C=C\CCCCCCCc1cccc(OC(C)(C)C(=O)O)c1
Danio rerio [1]
  Activity: Active

## CCCCCCCCCCCCCCCc1cccc(OC(C)(C)C(=O)O)c1
[2]
  AUC(0-inf): 748 µg·h/mL
[3]
  half-life: 2.3 h
[4]
  CL/F: 2.3 mL/min/kg
[5]
  half-life: 4 h
[6]
  Activity: Active
[7]
  AUC(0-inf): 717 µg·h/mL
Danio rerio [8]
  Activity: Active
Danio rerio [9]
  Activity: Active
[10]
  Activity: Active
[11]
  Cmax: 102 µg/mL
[12]
  k el at 24 h: 4.83e-05 s⁻¹
[13]
  bioavailability: 38%
[14]
  Cmax: 76 µg/mL
[15]
  k el: 8.28e-05 s⁻¹
[16]
  Tmax: 4 h

## CCCCCCCCCCCCCCCc1cccc(OC(C)=O)c1C(=O)O
Danio rerio [17]
  Activity: Active
Danio rerio [18]
  Activity: Active
Danio rerio [19]
  Activity: Active
